Consider one compound from ChEMBL document CHEMBL4190330, “Discovery of Potent and Selective A2A Antagonists with Efficacy in Animal Models of Parkinson's Disease and Depression” (ACS Med Chem Lett, 2017).

pEC50, pIC50, pKi: −log10 of the molar value. Values after ≈ are worked out from the molar mass of the structure shown. Active and inactive are the calls of the source. The calls are words filed in the database; no cut-off is given here.

Series [1] concerns the target T1, Adenosine receptor A2a (Homo sapiens, UniProt P29274). Kind of series: Displacement of [3H]ZM241385 from human A2A receptor expressed in HEK293 cell membranes after 90 mins radioligand binding assay. Summed up:
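Membranes from HEK-293 cells overexpressing the relevant human adenosine receptor subtype; all points in triplicate; Ki derived from 8-concentration IC50 curves.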
(In general: In a radioligand displacement assay an active substance lowers the binding of a labelled ligand.)

Series [2] has as its target T1, Adenosine receptor A2a. Kind of series: Antagonist activity at human A2A receptor expressed in HEK293 cell membranes assessed as reduction in CGS-21680-induced cAMP level pretreated for 15 mins followed by CGS-21680 addition measured after 30 mins by HTRF assay. Format: functional, cell-based. Summed up: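 HTRF-based cAMP functional assay; each compound tested at 12 concentrations, every point in triplicate; Ki given as mean of two independent experiments (n=2).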
(In general: Cyclic AMP is a second messenger, typically raised through Gs and lowered through Gi signalling.)

For a further series, the species on record is Homo sapiens. Kind of series: Selectivity ratio of Ki for displacement of [3H]-HEMADO from human A3 receptor expressed in HEK293 cell membranes to Ki for displacement of [3H]ZM241385 from human A2A receptor expressed in HEK293 cell membranes. Summed up: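 Radioligand binding used membranes from HEK-293 cells overexpressing each human adenosine receptor isoform. Points were run in triplicate, and 8-concentration IC50 curves were plotted to give Ki. The selectivity value is the Ki at the off-target isoform divided by the Ki at hA2A.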

The nature of series [3]: Solubility of the compound at pH 7.4. Format: physicochemical. The settings on record: buffer.
Series [4] concerns the target T2, Adenosine receptor A3 (Homo sapiens) (UniProt P0DMS8).
T2 sequence (whole entry): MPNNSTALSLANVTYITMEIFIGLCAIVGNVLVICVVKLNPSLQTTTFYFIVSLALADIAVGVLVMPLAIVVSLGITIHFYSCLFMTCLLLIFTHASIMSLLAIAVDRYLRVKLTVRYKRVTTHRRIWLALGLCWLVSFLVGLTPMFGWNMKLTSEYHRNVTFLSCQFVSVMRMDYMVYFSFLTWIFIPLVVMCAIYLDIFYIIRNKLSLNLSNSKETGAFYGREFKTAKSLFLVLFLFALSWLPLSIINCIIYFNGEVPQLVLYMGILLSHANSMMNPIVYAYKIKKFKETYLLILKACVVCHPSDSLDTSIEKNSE
As to the kind of experiment: Displacement of [3H]-HEMADO from human A3 receptor expressed in HEK293 cell membranes at 10 uM after 90 mins radioligand binding assay. In short, it runs like this: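 Membranes from HEK-293 cells overexpressing human A3 receptor; points in triplicate; highest concentration tested 10 µM.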

Series [5] is described as follows: Solubility of the compound at pH 4. Format: physicochemical. The following applies: buffer.
Series [6] is described as follows: Protein binding in human plasma. Format: ADME, cell-free. The following applies: read-out: PPB (converted).
A further series has as its target Cytochrome P450 3A4 (Homo sapiens, UniProt P08684). Kind of series: Inhibition of CYP3A4 (unknown origin). Format: ADME.
The target of another series is T3, Cytochrome P450 1A2 (Homo sapiens, UniProt P05177).
T3 sequence (P05177 whole entry): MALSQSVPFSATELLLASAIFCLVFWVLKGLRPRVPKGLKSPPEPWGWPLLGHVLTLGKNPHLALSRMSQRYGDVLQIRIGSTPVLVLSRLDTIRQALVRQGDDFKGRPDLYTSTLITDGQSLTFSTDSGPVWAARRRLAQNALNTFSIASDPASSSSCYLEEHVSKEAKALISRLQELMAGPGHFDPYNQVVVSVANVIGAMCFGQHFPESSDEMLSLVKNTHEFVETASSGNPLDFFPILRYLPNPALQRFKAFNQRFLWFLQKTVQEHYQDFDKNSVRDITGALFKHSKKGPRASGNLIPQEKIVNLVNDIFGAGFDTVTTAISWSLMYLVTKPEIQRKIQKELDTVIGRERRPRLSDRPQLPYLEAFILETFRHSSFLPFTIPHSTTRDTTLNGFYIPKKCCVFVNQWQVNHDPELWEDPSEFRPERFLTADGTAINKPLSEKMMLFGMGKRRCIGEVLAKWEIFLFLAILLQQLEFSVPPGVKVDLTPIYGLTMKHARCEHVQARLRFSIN
As to the kind of experiment: Inhibition of CYP1A2 (unknown origin). Format: ADME.

Another series has as its target Cytochrome P450 2C9 (Homo sapiens, UniProt P11712). As to the kind of experiment: Inhibition of CYP2C9 (unknown origin). Format: ADME.
Series [7] concerns the target T4, Nuclear receptor subfamily 1 group I member 2 (Homo sapiens, UniProt O75469).
T4 sequence (O75469 whole entry): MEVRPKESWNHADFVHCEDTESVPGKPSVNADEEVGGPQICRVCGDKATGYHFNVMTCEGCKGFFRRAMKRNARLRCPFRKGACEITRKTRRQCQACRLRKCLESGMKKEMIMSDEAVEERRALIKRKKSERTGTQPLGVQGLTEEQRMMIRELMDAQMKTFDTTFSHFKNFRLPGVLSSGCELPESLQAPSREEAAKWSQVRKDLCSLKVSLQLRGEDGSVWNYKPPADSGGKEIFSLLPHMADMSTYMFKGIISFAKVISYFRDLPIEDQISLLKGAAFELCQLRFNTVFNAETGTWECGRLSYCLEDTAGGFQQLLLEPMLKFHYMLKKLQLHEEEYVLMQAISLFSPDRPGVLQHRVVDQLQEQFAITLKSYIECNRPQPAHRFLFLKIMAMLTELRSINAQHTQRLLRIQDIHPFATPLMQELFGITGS
As to the kind of experiment: Transactivation of recombinant human PXR expressed in HepG2 cells after 42 hrs by dual luciferase reporter gene assay. Format: ADME, cell-based.

Series [8] is described as follows: Volume of distribution at steady state in Wistar rat at 3 mg/kg, iv by LC-MS/MS analysis. Format: ADME, organism-based. The settings on record: in vivo, read-out: Vdss. In short, it runs like this: (§1)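 Male Wistar rats, n = 4; iv dose 3 mg/kg in 10% NMP, 10% Cremophor EL, acetate buffer pH 4.2 q.s.; values are means.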
Series [9] in a line: Terminal half-life in Wistar rat at 3 mg/kg, iv by LC-MS/MS analysis. Format: ADME, organism-based. The settings on record: in vivo, read-out: beta t1/2 (converted). Summed up: as §1
A short description of series [10]: Cmax in Wistar rat at 10 mg/kg, po administered via gavage by LC-MS/MS analysis. Format: ADME, organism-based. Also noted: dose 10 mg/kg, route oral. The following applies: in vivo. Summed up: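 Male Wistar rats, n = 4; oral dose 10 mg/kg as suspension in 1% Tween 80 with 0.5% w/v NaCMC; values are means.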
Another series deals with Rattus norvegicus. As to the kind of experiment: Anti-parkinson's activity in po dosed 6-OHDA-lesioned Wistar rat assessed as increase in L-DOPA induced contralateral rotations measured up to 2 hrs. Format: functional. Summed up:
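6-OHDA-lesioned rats given oral test doses; L-DOPA 4 mg/kg ip; contralateral rotations recorded up to 2 h, dosing 60 min prior; mean ± SEM, n=6-7; compared with L-DOPA-alone group.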

T1 sequence (P29274 whole entry): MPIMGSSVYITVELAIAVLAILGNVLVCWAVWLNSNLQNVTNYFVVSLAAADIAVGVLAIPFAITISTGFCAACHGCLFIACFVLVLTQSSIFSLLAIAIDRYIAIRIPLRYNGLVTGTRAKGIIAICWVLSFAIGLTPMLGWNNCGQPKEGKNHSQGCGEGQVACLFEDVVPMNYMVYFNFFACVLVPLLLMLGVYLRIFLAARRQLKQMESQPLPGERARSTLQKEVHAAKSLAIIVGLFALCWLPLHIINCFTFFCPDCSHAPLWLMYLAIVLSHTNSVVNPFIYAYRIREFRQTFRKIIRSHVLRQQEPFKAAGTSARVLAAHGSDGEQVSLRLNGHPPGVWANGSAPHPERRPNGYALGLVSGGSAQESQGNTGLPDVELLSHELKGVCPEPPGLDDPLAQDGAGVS
Chain of Cytochrome P450 2C9 (P11712 whole entry): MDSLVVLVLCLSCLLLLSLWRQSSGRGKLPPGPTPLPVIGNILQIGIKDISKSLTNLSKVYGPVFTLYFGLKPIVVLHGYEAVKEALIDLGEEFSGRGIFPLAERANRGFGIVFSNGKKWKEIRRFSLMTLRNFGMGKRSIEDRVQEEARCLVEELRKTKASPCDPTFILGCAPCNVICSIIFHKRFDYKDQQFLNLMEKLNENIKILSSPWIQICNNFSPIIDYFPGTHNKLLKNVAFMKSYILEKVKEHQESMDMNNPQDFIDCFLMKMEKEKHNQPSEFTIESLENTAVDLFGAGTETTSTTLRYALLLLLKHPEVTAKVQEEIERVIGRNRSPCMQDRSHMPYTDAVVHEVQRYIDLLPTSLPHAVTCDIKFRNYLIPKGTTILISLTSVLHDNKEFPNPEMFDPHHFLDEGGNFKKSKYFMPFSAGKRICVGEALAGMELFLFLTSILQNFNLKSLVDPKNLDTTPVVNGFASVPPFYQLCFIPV
Chain of Cytochrome P450 3A4 (P08684 whole entry): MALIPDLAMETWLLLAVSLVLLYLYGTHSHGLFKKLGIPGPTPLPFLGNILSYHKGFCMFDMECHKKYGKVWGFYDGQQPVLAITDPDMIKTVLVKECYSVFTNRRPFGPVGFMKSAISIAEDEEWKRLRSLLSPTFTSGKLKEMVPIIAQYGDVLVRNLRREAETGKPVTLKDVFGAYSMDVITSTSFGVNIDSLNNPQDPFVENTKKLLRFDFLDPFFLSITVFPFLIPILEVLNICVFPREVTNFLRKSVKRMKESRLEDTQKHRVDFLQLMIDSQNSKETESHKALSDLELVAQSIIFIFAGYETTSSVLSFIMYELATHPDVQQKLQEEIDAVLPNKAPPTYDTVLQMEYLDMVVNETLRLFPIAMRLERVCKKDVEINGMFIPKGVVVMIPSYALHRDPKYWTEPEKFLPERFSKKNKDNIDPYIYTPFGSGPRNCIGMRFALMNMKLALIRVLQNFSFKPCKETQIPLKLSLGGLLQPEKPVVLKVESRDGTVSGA

As for `COCCOc1ccc(N2CCN(CCn3c(=O)n(C)c4c3nc(N)n3nc(-c5nccs5)nc43)CC2)cc1F`, the pKi (commonly the Ki on a negative log10 scale, so that one unit is a factor of ten) at Adenosine receptor A2a [1] was 8.82; on Adenosine receptor A2a [2], 9.40. Moreover, the Ratio Ki in the series listed under Homo sapiens was greater than 3000. Further, the solubility (in general, how much of the substance goes into solution per volume) in [3] came out at 17 µM (≈ 9.67 µg/mL); in [5], 486 µM (≈ 276 µg/mL). The inhibition result in series [4] was “inactive”. Further, in [6], the fraction unbound is 0.15. The pIC50 against Cytochrome P450 3A4, on Cytochrome P450 1A2 and at Cytochrome P450 2C9 was less than 5.00 each time. For the same compound, in series [7], the pEC50 (usually −log10 of the EC50, conventionally taken in molar units) was less than 4.22. In [8], the Vd came to 3.6 L/kg. For the same compound, the half-life in series [9] was 1 h. In addition, in series [10], the Cmax (commonly the highest concentration seen after dosing) worked out at 600 nM. Moreover, the Activity result in the series on Rattus norvegicus is “Dose-dependent effect”. Further, the 50% effective dose (ED50) (in general, the dose that gives a 50% effect, or the effect in half of the subjects) with Rattus norvegicus is 1.2 mg/kg.
